System: MS2 coat protein
Test: apparent Kd, MS2 coat protein; higher = weaker binding; RNA-MaP array; FMN 200 µM where present
Summary of the method: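 In 100 mM Tris-HCl pH 7.5, 80 mM KCl, 4 mM MgCl2, BSA, DTT, yeast tRNA and Tween-20, SNAP-549-labelled MS2 coat protein was titrated from 0.7 or 1.5 nM, doubling to 3 µM, over designs transcribed by stalled E. coli RNA polymerase on Illumina sequencing-chip clusters. This was done first without ligand, then with ligand held constant. After green signal was normalised to red-channel RNA signal and control-cluster median Fmax, the apparent Kd was taken as the median of filtered per-cluster binding-curve fits.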

[1] = designed as: OFF switch for flavin mononucleotide, no ligand
[2] = ligand present: flavin mononucleotide, designed as: OFF switch for flavin mononucleotide
[3] = designed as: ON switch for flavin mononucleotide, no ligand
[4] = ligand present: flavin mononucleotide, designed as: ON switch for flavin mononucleotide

| Sequence | apparent Kd [1] | apparent Kd [2] | apparent Kd [3] | apparent Kd [4] |
| --- | --- | --- | --- | --- |
| UAUGUUUCGCAGAAGGGAACGGUUUAUAACAAUUCAGGAUAUGCGACAUGAGGAUCACCCAUGUAGCAGUAUAUAGGGUUGAAU | 0.0075 µM | 0.0459 µM |  |  |
| UAUUAAUACAUAUACAUGAGGAUCACCCAUGUCAAAAGACAUGAGGAUAUGGAUCCUAAUUGGAUCCAGAAGGCAUGAAUAAUU |  |  | 0.347 µM | 0.0176 µM |
| UAUUAUCACGAAGGAUAUGCUGACAUGAGGAUCACCCAUGUAUGUAUAUUGGUCCAGCGUAUUUAGCAGAAGGUCGUGAGUAAA | 0.0454 µM | 0.0735 µM |  |  |
| UCAAGUAUGUAGGAUAUCGAUGUCCUCGGACAUCGAGAAGGACGUACAUGAGGAUCACCCAUGUAACUUGCAUG | 0.0638 µM | 0.0849 µM |  |  |
| UCACGGGACUAAGGAUAUACAUGAACCAUUUUUGUAGAAGGUAGAAUGUUUGAUCAUAAACUAAACAUGAGGAUCACCCAUGUU | 0.0234 µM | 0.021 µM |  |  |
| UCAGUUCUGCAAGGAUAUCGUCCUAGUUUGGUACGAGAAGGUGCUUUUGUUUUUUCCUUGUGUUGACAUGAGGAUCACCCAUGU | 0.0358 µM | 0.0465 µM |  |  |
| UCAUACAUGACAUGACAUGACAUGAGGAUCACCCAUGUUUACAAGGAUAUGUUGAUGAAACAUCAACAGAAGGUGUAUUGGACU | 0.0518 µM | 0.172 µM |  |  |
| UCAUACAUUCGAGGAUAUCGGUGAUUAAUUUUACGAGAAGGCGAUAUAAGAUUUAAUUUUUAAGACAUGAGGAUCACCCAUGUA |  |  | 0.0307 µM | 0.0296 µM |
| UCAUACGGUGAGGAUAUCUCCGCUAAAGUGUGUAGAGAAGGCGCUACAUGAGGAUCACCCAUGUUUAUGGGCAG | 0.403 µM | 0.228 µM |  |  |
| UCAUCUUGUCGAGGAUAUAUUAACAUGACAUGAGACACAUGAGGAUCACCCAUGUAUUUUUUUUUAUAGAAGGCGACUAUAUGU |  |  | 0.0326 µM | 0.0529 µM |
| UCAUGAUAUGUAGGAUAUCACAUUUAUUGAUUAAUAUAUGAAUAUAGAAUUUGAGAAGGACAUUUACAUGAGGAUCACCCAUGU | 0.0158 µM | 0.0167 µM |  |  |
| UCAUGGAAGUAGAAGGGUAAUAUAUUAGAUUUUACUAUUAGAUGUAGAUAUACAGGAUAUGCGAACAUGAGGAUCACCCAUGUG | 0.0627 µM | 0.0356 µM |  |  |
| UCAUUAUAAAUCCAUCAUAACUACAUGAGGAUCACCCAUGUGCAGGAUAUCGAUAAUUUAACUAACGAGAAGGGCAUUUACAGA | 0.0376 µM | 0.139 µM |  |  |
| UCAUUGGUAGUGAGGAUAUCGGUGUGAUGGAAUGACGAGAAGGCACAUGAGGAUCACCCAUGUAAGAUUGGGCU | 0.314 µM | 0.436 µM |  |  |
| UCAUUUAAUACAGGAUAUGUUAGUAUACAGUAGAUUGGUUAUAACAUAAUAACAGAAGGGUAGAACAUGAGGAUCACCCAUGUA |  |  | 0.086 µM | 0.0646 µM |
| UCAUUUAUUACAGGAUAUGUUAGUAUACAGUUGUUUGGUUAUUACUUAUUAACAGAAGGGUAGAACAUGAGGAUCACCCAUGUA |  |  | 0.0804 µM | 0.0407 µM |
| UCAUUUCAGUAAGGAUAUUAAAUCAUGACGAUACAUGAGGAUCACCCAUGUUAAGAAGGUACUAAUACAAAUAAUGCAUUGUUC | 0.0128 µM | 0.0111 µM |  |  |
| UCCAACAUGAGGAUCACCCAUGUACAGGAUAUUAGAUCAGCUCAGCGCGUCCGUCAAGAUAUUUCUAAGAAGGGUACUGGGUAC | 0.0202 µM | 0.0331 µM |  |  |
| UCCACUGCUGAGAAGGGAUACGUCUGGUUCGCAUCAGGAUAUCGAUACAGUGCAGCAUGAGGACAUGAGGAUCACCCAUGUGUG |  |  | 0.103 µM | 0.0536 µM |
| UCCCGGGUGCAGAAGGGAUAGGCCUAUUUUCGUGGUAUCCAAACCUAACAUGAGGAUCACCCAUGUCAGGAUAUGCCCACGGGA | 0.00487 µM | 0.00529 µM |  |  |
| UCCCGGUAAGAAGGAUAUACAUGAGGAUCACCCAUGUAUUAAACAUAUACUGGCCGUGGCCUUGUGUAGAAGGUCUGUCGGUCA | 0.00675 µM | 0.00597 µM |  |  |
| UCCGCUCGAGGAUAUACAUGAGGAUCACCCAUGUUUCCCUGUUGCUUGGCCUCAGGAUGUAGAAGGCGACGCUA | 0.0176 µM | 0.0198 µM |  |  |
| UCCGCUCGAGGAUAUACAUGAGGAUCACCCAUGUUUCCCUGUUGUUUGGCCUCAGGAUGUAGAAGGCGACGCUA | 0.0183 µM | 0.0236 µM |  |  |
| UCCUCACAUGAGGAUCACCCAUGUCAGGAUAUCUCACAGCUAAAGAAUAAAGGCUGCAAGAGAAGGGACACAAU | 0.0216 µM | 0.0481 µM |  |  |
| UCCUGGCGAGGAUAUACAAUGUUUUUCGCGUGUUGUUGCGAACAUGAGGAUCACCCAUGUAGAAGGUGCUACUG | 0.278 µM | 0.225 µM |  |  |
| UCCUUAUCGGUCAGGAUAUACACCCGUUUCUCCUUGUAGAAGGGACAUGAGGAUCACCCAUGUACUGUACAUUU | 0.03 µM | 0.031 µM |  |  |
| UCCUUGUCCUGAGGAUAUCCGCGGUGACCAAAAGGAGAAGGCAGGACAUGAGGAUCACCCAUGUACCCAGAAAACGUGCAGAGU | 0.0301 µM | 0.197 µM |  |  |
| UCCUUGUCCUGAGGAUAUCCGCGGUUCCCAAAAGGAGAAGGCAGGACAUGAGGAUCACCCAUGUACCCAGAAAACGUGCAGAAU | 0.00987 µM | 0.0427 µM |  |  |

| Sequence | apparent Kd [1] | apparent Kd [2] | apparent Kd [3] | apparent Kd [4] |
| --- | --- | --- | --- | --- |
| UCGAAAAUGCAAGGAUAUCAAUUAUAGCUAAAUUAGACAUGAGGAUCACCCAUGUAAAUAUGGAGUGAGAAGGUGCAAUAAUUU |  |  | 0.453 µM | 0.174 µM |
| UCGAACGGAAACAAAGUCUUCGGACAUGAGGAUCACCCAUGUAAGGAUAUGCCUACUAAAAGUAGGCAGAAGGUACGCGUUCGA | 0.0221 µM | 0.0511 µM |  |  |
| UCGACCAGCGCAACUCGAACAUGAGGAUCACCCAUGUACUCCAGAAGGCCGCCCAAGUACGGAGUGGAGGAUAUGGAGGUUCUC |  |  | 0.0569 µM | 0.0861 µM |
| UCGACGAAAGUCGAACGAUGUAGCAGAAGGACAUGAGGAUCACCCAUGUCAGCUGUAACAGCCAUGUAGGAUAUGCUACAUCGA | 0.00396 µM | 0.00554 µM |  |  |
| UCGAUGCUAGGAUAUACGUAUACCUCCACCGUUGAUUCCUAACAUGAGGAUCACCCAUGUAGAAGGAGCAUCUA | 0.0238 µM | 0.0236 µM |  |  |
| UCGAUGCUAGGAUAUACUAAUAAAACUACUGUAGUGUCUUCACAUGAGGAUCACCCAUGUAGAAGGAGCAUCUA | 0.0283 µM | 0.0218 µM |  |  |
| UCGCUGCGAGGAUAUACGUGCGCGCGCUCGCGUUCGCGCGUACAUGAGGAUCACCCAUGUAGAAGGCGCGCUGC | 0.0135 µM | 0.0132 µM |  |  |
| UCGUACAUUCGAGGAUAUCGGUGAUAAAUAAUACGAGAAGGCGAUUUUAGGCAUAACGCCUUAGACAUGAGGAUCACCCAUGUA |  |  | 0.0681 µM | 0.0551 µM |
| UCGUGUCAUGUAGGAUAUGACACAGGAAACUGGUCAGAAGGACAUGAGGAUCACCCAUGUAAAAUGUUCAAGAAUAACGCAUGC | 0.0788 µM | 0.161 µM |  |  |
| UCUAAGCGAAUCAAGAUGGAUAGAACAUGAGGAUCACCCAUGUAGGAUAUGCUACACAAAGUGUAGCAGAAGGACAAGCUUAGA | 0.0259 µM | 0.0362 µM |  |  |
| UCUCAUAUGCAGGAUAUCCAUGGCGGGCGGAGAGGAGAAGGGCAUACAUGAGGAUCACCCAUGUGUCCCGUGGG | 0.0272 µM | 0.0412 µM |  |  |
| UCUCGAUGUGUAGGAUAUCUGACCACUAUGACAAGAGAAGGGCACAUGAGGAUCACCCAUGUGGAGGACCACUGGUUCAGAUUA | 0.0409 µM | 0.051 µM |  |  |
| UCUCGUUUCGCAGGAUAUGCUGGUCGGAAAUAAACCGGCCACAUGAGGAUCACCCAUGUGCCACAGCAGAAGGGUGACACUAGA |  |  | 0.527 µM | 0.0539 µM |
| UCUCUGCGAGGAUAUACGUGCGCGCGCGCGCGCGCGCGCGUACAUGAGGAUCACCCAUGUAGAAGGCGCUCUGC | 0.0308 µM | 0.0282 µM |  |  |
| UCUCUUCUGUAGAAGGCCCAACUUGUGAAGAUAACGAUACUAUAGAAGUAGGGAGGAUAUACAUGAGGAUCACCCAUGUAGGAA | 0.00809 µM | 0.0158 µM |  |  |
| UCUUAUUGCAAGGAUAUGCUUUUUAUUUCUUUUGCAGAAGGUGCAACAUGAGGAUCACCCAUGUUUCCGGGCAU | 0.016 µM | 0.028 µM |  |  |
| UCUUUCGUUGUGAGGAUAUGCCCAAAUAAAAGCGGGCAGAAGGCACAUGAGGAUCACCCAUGUCCUGCGGUUUU | 0.0228 µM | 0.288 µM |  |  |
| UCUUUCUUUGUGAGGAUAUGCCCAAAUAAAAGCGGGCAGAAGGCACAUGAGGAUCACCCAUGUUCUGCGGUUUU | 0.0545 µM | 0.486 µM |  |  |
| UGAAAGUGAGGAUAUGGUGAGUAGUGCCUGAGCGCUGCUCACCAGAAGGCACAUGAGGAUCACCCAUGUAAAUG | 0.0534 µM | 0.17 µM |  |  |
| UGAAAUCAUGUAGGAUAUGCAUGGCGAAGCUACGCAGAAGGACAUGAGGAUCACCCAUGUGCUAGCUACCGAGUUCGGUGGCAA | 0.103 µM | 0.215 µM |  |  |
| UGAAAUCAUGUAGGAUAUGCAUGGCGAAGCUACGCAGAAGGACAUGAGGAUCACCCAUGUGCUAGCUACCGGAUACGGUGGCAA | 0.0991 µM | 0.23 µM |  |  |
| UGAAAUCAUGUAGGAUAUGCAUGGCGAAGCUACGCAGAAGGACAUGAGGAUCACCCAUGUUAAAGCUACCGGAUACGGUGGCAA | 0.192 µM | 0.156 µM |  |  |
| UGAAAUCAUGUAGGAUAUGCAUGGCGAAGCUACGCAGAAGGACAUGAGGAUCACCCAUGUUAUAGCUACCCAGUUCGGUGGCAA | 0.141 µM | 0.118 µM |  |  |
| UGAAUCAAUACAGGAUAUGGUGACGCACAUGAGGAUCACCCAUGUCCGCAGCGUGCUAAGCACGCCCAGAAGGGUAUUGAUCUG |  |  | 1.01 µM | 0.081 µM |
| UGAAUGUAGGAGAAGGAGGACUUCAUGAGGAUCACCCAUGUGUUAGGACUUAGGAUAUUUGACGACAUGAGGAUCACCCAUGUG |  |  | 0.0625 µM | 0.0557 µM |
| UGACGGAGCUGAGGAUAUACAUGAGGAUCACCCAUGUAAGAUCUCCAGGAAACUGGAGAUCAAAAGUAGAAGGCAGCUCCGUCA | 0.0154 µM | 0.0234 µM |  |  |
| UGACUGAAGCAAGGAUAUUGUAAAGUUAUCGUACAAGAAGGUGCUGUUUAUGUCUCUUUACAUGAGGAUCACCCAUGUUUUUAU |  |  | 0.0328 µM | 0.0246 µM |

Reference: the EternaBench riboswitch data
